Reference: ChEMBL document CHEMBL1126325, “Inhibition of pig kidney L-aromatic amino acid decarboxylase by 2,3-methano-m-tyrosines” (J Med Chem, 1992)

Legend:
[1] = molecular target: T1, Aromatic-L-amino-acid decarboxylase (Sus scrofa, UniProt P80041); test: Inhibitory activity against pig kidney L-aromatic amino acid decarboxylase (Dopa decarboxylase)
T1 sequence (P80041 whole entry): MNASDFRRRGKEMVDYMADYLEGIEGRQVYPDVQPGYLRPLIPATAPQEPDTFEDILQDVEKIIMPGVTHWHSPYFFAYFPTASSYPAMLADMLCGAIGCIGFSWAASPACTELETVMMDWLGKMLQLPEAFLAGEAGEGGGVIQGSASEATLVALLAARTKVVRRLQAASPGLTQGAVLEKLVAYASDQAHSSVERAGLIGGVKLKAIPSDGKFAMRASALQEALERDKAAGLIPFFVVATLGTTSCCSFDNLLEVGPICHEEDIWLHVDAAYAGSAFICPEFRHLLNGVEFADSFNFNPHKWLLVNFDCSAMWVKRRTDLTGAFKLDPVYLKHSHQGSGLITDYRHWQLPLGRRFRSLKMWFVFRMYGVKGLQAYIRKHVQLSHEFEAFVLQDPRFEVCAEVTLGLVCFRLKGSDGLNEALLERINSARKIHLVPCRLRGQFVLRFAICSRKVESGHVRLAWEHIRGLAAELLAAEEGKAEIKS
Outline: (§1)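 The enzyme was purified from pig kidney. The crude extract was clarified with Bioacryl-BP-1000 and centrifuged, then run over DEAE-cellulose, phenyl Sepharose CL-4B and Sephacryl S-300. Decarboxylase activity was measured by a continuous spectrophotometric CO₂-detection procedure using a commercial CO₂ kit. Inhibition was expressed as Ki.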

[2] = molecular target: T2, Aromatic-L-amino-acid decarboxylase (Sus scrofa) (UniProt P80041); test: Relative inhibitory comparison to that of (+)D-m-Tyrosine.
T2 sequence (whole entry): T1 sequence (P80041 whole entry)

[3] = molecular target: T1, Aromatic-L-amino-acid decarboxylase; test: Inhibitory activity against pig kidney L-aromatic amino acid decarboxylase (Dopamine decarboxylase); outline: as §1

| Ki [1] | Relative inhibition [2] | Ki [3] | SMILES |
| --- | --- | --- | --- |
| – | – | 22 µM | NC1(C(=O)O)CC1c1cccc(O)c1 (single isomer, unassigned; (+)) [listing 1 of 2 here] |
| – | 45.4 | – | NC1(C(=O)O)CC1c1cccc(O)c1 (single isomer, unassigned; (+)) [listing 2 of 2 here] |
| 630 µM | – | – | NC1(C(=O)O)CC1c1cccc(O)c1 (single isomer, unassigned; (-)) [listing 1 of 2 here] |
| – | 1.6 | – | NC1(C(=O)O)CC1c1cccc(O)c1 (single isomer, unassigned; (-)) [listing 2 of 2 here] |

More lines, now with the values behind:

| SMILES | Ki [1] | Relative inhibition [2] | Ki [3] |
| --- | --- | --- | --- |
| N[C@]1(C(=O)O)C[C@@H]1c1cccc(O)c1 | 330 µM | 3 | – |
| N[C@@]1(C(=O)O)C[C@H]1c1cccc(O)c1 | 49 µM | 20.4 | – |
